According to paper PMC3384366 (International Journal of Nanomedicine, 2012):

Assays:
[1] = Oral pharmacokinetics of curcumin in plasma of freely mobile rats; assay type: in vivo, Male Sprague-Dawley rats; details: for AUC/dose: mean ± SEM, n = 4
How it was run: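 Male Sprague-Dawley rats (215 ± 10 g) had jugular catheters placed under pentobarbital (50 mg/kg ip) and were used freely moving one day later. They were dosed by gavage at 1 g/kg. Heparinized jugular blood was drawn from 15 to 480 min, and plasma was stored at −20°C. Samples were assayed by HPLC with an internal standard (425 nm; acetonitrile/10 mM phosphate pH 3.5). Noncompartmental analysis, n = 4.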

reverted rat gut sacs = assay: Ex vivo curcumin absorption using reverted rat gut sacs; assay type: in vitro ADME, Male Sprague-Dawley rats; details: serosal fluid + sac tissue; 100 μg/mL, 60 minutes, 37°C; mean ± SE, n = 4
How it was run: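 Rats (210 ± 10 g) killed by i.p. urethane/α-chloralose overdose. Small intestine rinsed with 0.9% saline, split into duodenum, jejunum and ileum in 37°C TC-199 (pH 7.4), everted, and tied into ~2 cm medium-filled sacs. Sacs shaken at 37°C in TC-199 with added 100 μg/mL test compound or nanoformulation, 1 h. Serosal fluid and acetonitrile-homogenized tissue protein-precipitated with internal standard, then analysed by HPLC; amounts summed.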

[2] = Cumulative excretion of curcumin in feces and urine; assay type: in vivo, Male Sprague-Dawley rats; details: rat, oral, 1 g/kg; collected up to 72 hours
[3] = male, Sprague-Dawley, rat, plasma, po, 1 g/kg

COc1cc(/C=C/C(=O)CC(=O)/C=C/c2ccc(O)c(OC)c2)ccc1O [Curcumin]
AUC [1, 3]: 104 ng·h/mL | Cmax [1, 3]: 28 ± 10 ng/mL | Tmax [1, 3]: 45 min | Time for which curcumin could be detected in plasma after oral ingestion ([1]; rat plasma, oral, 1 g/kg (b48 prints 1 mg/kg)): 6 h | AUC/dose ([1]; rat plasma, oral, 1 g/kg): 0.0062 ± 0.003 | AUC/dose ([1]; rat plasma, oral, 1 g/kg, listed as curcumin alone): 0.0062 | Curcumin amount after incubation, duodenum (reverted rat gut sacs): 0.47 ± 0.04 µg | Curcumin amount after incubation, ileum (reverted rat gut sacs): 0.85 ± 0.02 µg | Curcumin amount after incubation, jejunum (reverted rat gut sacs): 1.01 ± 0.05 µg | Accumulated percentage of curcumin in urine [2]: ~0% | Accumulated percentage of unabsorbed curcumin in feces [2]: ~90%
